This is an account of results in ChEMBL document CHEMBL1158076, “Bioactive guaianolides from siyekucai (Ixeris chinensis)” (J Nat Prod, 2006).

Structures can show the parent of a compound that is named as a salt. The source made the active and inactive calls. The rule behind the calls is not given here. Where only a bound is given, the exact number is not on record here.

One data set deals with WI-38 VA13. As to the kind of experiment: Cytotoxicity against human VA13 cells. The class given is functional, cell-based.
The nature of data set [1]: Cytotoxicity against human Hep G2 cells. As to conditions: HepG2. In kind it is functional, cell-based.
The next data set deals with WI-38. As to the kind of experiment: Cytotoxicity against human WI38 cells. In kind it is functional, cell-based.
The test system of data set [2] is A549. Nature of the data set: Cytotoxicity against human A549 cells after 24 hrs by MTT method. As to conditions: A549, 24 h. In kind it is cell-based. In a few lines: (§1)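 A549 cells were exposed to serial dilutions for 24 h and viability was read by MTT, in triplicate cultures. Viability (%) = (experimental − background absorbance)/(control − background absorbance) × 100, and IC50 was derived from it.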

The test system of data set [3] is A549. As to the kind of experiment: Inhibition of ICAM1 induction in human A549 cells pretreated for 1 hr in presence of TNFalpha for 6 hrs. The class given is functional, cell-based.
Data set [4] concerns A549. As to the kind of experiment: Inhibition of ICAM1 induction in human A549 cells <100 uM pretreated for 1 hr at in presence of IL1alpha for 6 hrs. The class given is functional, cell-based.
Data set [5] relates to A549. As to the kind of experiment: Inhibition of ICAM1 induction in human A549 cells pretreated for 1 hr in presence of IL1alpha for 6 hrs. The class given is functional, cell-based.
Data set [6] relates to A549. As to the kind of experiment: Inhibition of ICAM1 induction in human A549 cells at <100 uM pretreated for 1 hr in presence of TNFalpha for 6 hrs. The class given is functional, cell-based.
Data set [7] relates to A549. Nature of the data set: Cytotoxicity against human A549 cells at <100 uM after 24 hrs by MTT method. The class given is cell-based. As to conditions: a549, 24 h. The procedure, abridged: as §1
In general terms: Tetrazolium assays rely on reduction of a dye to a coloured formazan, in cell work by metabolically active cells.

In data set [8] the test system is A549. Nature of the data set: Inhibition of ICAM1 induction in human A549 cells in presence of IL1alpha. The class given is functional, cell-based.

Take `C[C@@H]1C(=O)O[C@H]2[C@H]1CC[C@@](C)(O)[C@@H]1CC(=O)[C@@H](C)[C@H]21`: the IC50 in the data set with WI-38 VA13 is 160 µM; in [1], 230 µM; with WI-38, 32 µM.
Take `C=C1C(=O)O[C@@H]2[C@H]3C(=C)[C@@H](O[C@@H]4O[C@H](COC(=O)Cc5ccc(O)cc5)[C@@H](O)[C@H](O)[C@H]4O)C[C@H]3C(=C)C[C@@H](OC(=O)Cc3ccc(O)cc3)[C@@H]12` [IXEROCHINOSIDE]: the IC50 in the data set on A549 [2], in the data set on A549 [3] and in the data set with A549 [5] was greater than 100 µM throughout. The result with A549 [4] and with A549 [6] was inactive. Moreover, in the data set on A549 [7], the Activity result is reported as “Non-toxic”.
For `C=C1C(=O)O[C@@H]2C3=C(C)C(=O)C[C@H]3[C@](C)(O)CC[C@@H]12`, the IC50 in the data set on A549 [2] is greater than 100 µM; with WI-38 VA13 it was 22 µM; with A549 [8] it was 20.9 µM; in data set [1], 23 µM; in the data set on WI-38, 24 µM.
As for `CC1=C2[C@H]3OC(=O)[C@@H](C)[C@@H]3CC[C@@](C)(O)[C@@H]2CC1=O`, the half-inhibitory concentration (IC50) with A549 [2] is greater than 100 µM; in the data set with A549 [3], greater than 100 µM; in the data set with WI-38 VA13, 130 µM; in the data set on A549 [5] it was greater than 100 µM; in [1], 230 µM; in the data set with WI-38, 25 µM. Also, the outcome with A549 [4] and in the data set on A549 [6] was inactive. Moreover, the Activity entry in the data set on A549 [7] is reported as “Non-toxic”.
Take `C=C1[C@@H]2[C@H]3OC(=O)C(=C)[C@@H]3CC[C@@](C)(O)[C@@H]2C[C@@H]1O[C@@H]1O[C@H](COC(=O)Cc2ccc(O)cc2)[C@@H](O)[C@H](O)[C@H]1OC(=O)Cc1ccc(O)cc1` [CHINENSIOLIDE E]: the IC50 with A549 [2] was greater than 100 µM; with A549 [3], greater than 100 µM; in the data set on WI-38 VA13, 0.72 µM; in the data set with A549 [5], greater than 100 µM; in data set [1], 140 µM; with WI-38 it was 23 µM. Besides, the outcome in the data set on A549 [4] and with A549 [6] was inactive. In addition, the Activity result with A549 [7] is on record as “Non-toxic”.
In the data set on WI-38, `CC(=O)O[C@H]1C(=O)[C@@]2(C)[C@H]([C@H](OC(=O)c3ccccc3)[C@]3(O)C[C@H](OC(=O)[C@H](O)[C@@H](NC(=O)c4ccccc4)c4ccccc4)C(C)=C1C3(C)C)[C@]1(OC(C)=O)CO[C@@H]1C[C@@H]2O` [PACLITAXEL] yielded a half-inhibitory concentration (IC50) of 0.04 µM.
As for `C=C1C(=O)O[C@@H]2[C@H]3C(CO)=CC(=O)C3=C(C)CC[C@@H]12`, the 50% inhibitory concentration (IC50) was greater than 100 µM in the data set on A549 [2]; 20.1 µM with A549 [3]; 8.5 µM in the data set on WI-38 VA13; 16.1 µM in the data set with A549 [5]; 25 µM in data set [1]; 2.7 µM in the data set on WI-38.
As for `C=C1C(=O)C[C@@H]2[C@H]1[C@H]1OC(=O)C(=C)[C@@H]1CC[C@@]2(C)O`, the IC50 was 64.9 µM in the data set with A549 [2], 11.4 µM with A549 [3] and 10.9 µM in the data set on A549 [5].
As for `C=C1C(=O)O[C@@H]2[C@H]3[C@H](C)C(=O)C[C@H]3[C@](C)(O)CC[C@@H]12`, the IC50 with A549 [2] is greater than 100 µM; in the data set on A549 [3] it was 16.8 µM; in the data set with WI-38 VA13 it was 27 µM; with A549 [5], 16.4 µM; in [1] it was 22 µM; with WI-38, 25 µM.
In the case of `COc1cccc2c1C(=O)c1c(O)c3c(c(O)c1C2=O)C[C@@](O)(C(=O)CO)C[C@@H]3O[C@H]1C[C@H](N)[C@H](O)[C@H](C)O1` [DOXORUBICIN HYDROCHLORIDE], the IC50 in the data set on WI-38 VA13 was found to be 0.4 µM; in the data set on WI-38, 0.7 µM.

Broadly, the IC50 is the concentration that gives 50% inhibition.
